Data as given in ChEMBL document CHEMBL3124814, “Synthesis and Anti-HCV Activity of 4-Hydroxyamino α-Pyranone Carboxamide Analogues” (ACS Med Chem Lett, 2014).

Assays:
[1] = Cytotoxicity against human HuH7 cells expressing luciferase reporter gene after 3 days by WST-8 assay; assay type: cell-based, Huh-7
How it was run: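 LucNeo#2 subgenomic replicon cells, 50,000 cells/mL, pre-incubated 24 h in DMEM/10% FBS/antibiotics/1 mg/mL G418, then exposed 3 days to various compound concentrations without G418.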

[2] = (§1) Selectivity index, ratio of CC50 for human HuH7 cells to EC50 for HCV1b; parameters: species or system Huh-7
How it was run: (§2)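 Ratio of CC50 (WST-8 viable cell reduction) to EC50 (luciferase inhibition), both from LucNeo#2 replicon cells treated 3 days with compound in G418-free medium.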

Hepatitis C virus [3] = experiment: Antiviral activity against HCV1b infected in human HuH7 cells expressing luciferase reporter gene assessed as reduction of luciferase activity after 3 days; assay type: functional, organism-based, Hepacivirus hominis; conditions: genotype 1b, Huh-7, 72 h
How it was run: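 Subgenomic HCV replicon cells with luciferase reporter (LucNeo#2), 50,000 cells/mL in DMEM + 10% FBS, antibiotics, 1 mg/mL G418 for 24 h; then 3 days with various compound concentrations in fresh medium lacking G418. Cells PBS-washed, lysed, luciferase read by luminometer; EC50 as concentration giving 50% inhibition of luciferase activity.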

[4] = Cytotoxicity against human NNC2 cells assessed as GAPDH RNA level; assay type: cell-based
How it was run: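 NNC#2 full-genome replicon cells, 30,000 cells/mL, 24 h in DMEM/10% FBS/1 mg/mL G418, then 3 days with various concentrations without G418. GAPDH RNA, as cell-viability index, measured by real-time PCR simultaneously with HCV RNA; CC50 derived.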

Hepatitis C virus [5] = experiment: Antiviral activity against HCV1b infected in human NNC2 cells assessed as inhibition of viral RNA replication after 3 days by RT-PCR analysis; assay type: functional, organism-based, Hepacivirus hominis; conditions: genotype 1b, NNC2, 72 h
How it was run: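 Full-genome HCV RNA replicon cells (NNC#2), 30,000 cells/mL, held 24 h in DMEM + 10% FBS + 1 mg/mL G418, then 3 days in fresh G418-free medium with various concentrations.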

Huh-7 = experiment: as §1; how it was run: as §2

O=C(NCCO)c1c(NO)cc(-c2ccc(F)cc2)oc1=O
CC50 at 72 h [1]: > 20 µM | Ratio CC50/EC50 [2]: 6.7 | EC50 (Hepatitis C virus [3]): 2.98 µM

CNC(=O)c1c(NO)cc(-c2ccc(Cl)cc2)oc1=O
CC50 at 72 h [1]: > 20 µM | Ratio CC50/EC50 [2]: 25.6 | EC50 (Hepatitis C virus [3]): 0.78 µM

O=C(NCCO)c1c(NO)cc(-c2ccc(Cl)cc2)oc1=O
CC50 at 72 h [1]: > 20 µM | Ratio CC50/EC50 [2]: 5 | EC50 (Hepatitis C virus [3]): 4 µM

COC(=O)CNC(=O)c1c(NO)cc(-c2ccc(F)cc2)oc1=O
CC50 at 72 h [1]: > 20 µM | Ratio CC50/EC50 [2]: 10.3 | EC50 (Hepatitis C virus [3]): 1.93 µM

O=C(Nc1ccc(F)cc1)c1c(NO)cc(-c2ccccc2)oc1=O
CC50 at 72 h [1]: > 20 µM | Ratio CC50/EC50 [2]: 62.5 | EC50 (Hepatitis C virus [3]): 0.32 µM

O=C(Nc1ccc(Br)cc1)c1c(NO)cc(-c2ccccc2)oc1=O
CC50 at 72 h [1]: > 20 µM | Ratio CC50/EC50 [2]: 66.7 | EC50 (Hepatitis C virus [3]): 0.3 µM

Cc1ccc(-c2cc(NO)c(C(=O)NCc3ccccc3)c(=O)o2)cc1
CC50 at 72 h [1]: > 20 µM | Ratio CC50/EC50 [2]: 21.9 | EC50 (Hepatitis C virus [3]): 0.91 µM

CNC(=O)c1c(NO)cc(-c2ccc(C)cc2)oc1=O
CC50 at 72 h [1]: > 20 µM | Ratio CC50/EC50 [2]: 14.1 | EC50 (Hepatitis C virus [3]): 1.42 µM

Cc1ccc(NC(=O)c2c(NO)cc(-c3ccc(C)cc3)oc2=O)cc1
CC50 at 72 h [1]: > 20 µM | Ratio CC50/EC50 [2]: 43.5 | EC50 (Hepatitis C virus [3]): 0.46 µM

O=C(NCc1ccccc1)c1c(NO)cc(-c2ccccc2)oc1=O
CC50 at 72 h [1]: > 20 µM | Ratio CC50/EC50 [2]: 69 | EC50 (Hepatitis C virus [3]): 0.29 µM

Cc1ccc(-c2cc(NO)c(C(=O)NCCO)c(=O)o2)cc1
CC50 at 72 h [1]: > 20 µM | Ratio CC50/EC50 [2]: 7.7 | EC50 (Hepatitis C virus [3]): 2.58 µM

COc1ccc(-c2cc(NO)c(C(=O)NCCO)c(=O)o2)cc1
CC50 at 72 h [1]: > 20 µM | Ratio CC50/EC50 [2]: 14.2 | EC50 (Hepatitis C virus [3]): 1.41 µM

COC(=O)CNC(=O)c1c(NO)cc(-c2ccc(C)cc2)oc1=O
CC50 at 72 h [1]: > 20 µM | Ratio CC50/EC50 [2]: 5 | EC50 (Hepatitis C virus [3]): 3.99 µM

O=C(NCCCO)c1c(NO)cc(-c2ccccc2)oc1=O
CC50 at 72 h [1]: > 20 µM | Ratio CC50/EC50 [2]: 44.4 | EC50 (Hepatitis C virus [3]): 0.45 µM

COc1ccc(-c2cc(NO)c(C(=O)Nc3ccc(C)cc3)c(=O)o2)cc1
CC50 at 72 h [1]: > 20 µM | Ratio CC50/EC50 [2]: 12.5 | EC50 (Hepatitis C virus [3]): 1.6 µM

COC(=O)CNC(=O)c1c(NO)cc(-c2ccccc2)oc1=O
CC50 at 72 h [1]: > 20 µM | Ratio CC50/EC50 [2]: 10.9 | EC50 (Hepatitis C virus [3]): 1.84 µM

Cc1ccc(NC(=O)c2c(NO)cc(-c3ccc(F)cc3)oc2=O)cc1
CC50 at 72 h [1]: > 20 µM | Ratio CC50/EC50 [2]: 10.2 | EC50 (Hepatitis C virus [3]): 1.95 µM

O=C(NCc1ccccc1)c1c(NO)cc(-c2ccc(F)cc2)oc1=O
CC50 at 72 h [1]: > 20 µM | Ratio CC50/EC50 [2]: 16.9 | EC50 (Hepatitis C virus [3]): 1.18 µM

Cc1ccc(-c2cc(NO)c(C(=O)Nc3ccccc3)c(=O)o2)cc1
CC50 at 72 h [1]: > 20 µM | Ratio CC50/EC50 [2]: 13.8 | EC50 (Hepatitis C virus [3]): 1.45 µM

CC(C)NC(=O)c1c(NO)cc(-c2ccccc2)oc1=O
CC50 at 72 h [1]: > 20 µM | Ratio CC50/EC50 [2]: 44.4 | EC50 (Hepatitis C virus [3]): 0.45 µM

O=C(Nc1ccccc1)c1c(NO)cc(-c2ccccc2)oc1=O
CC50 at 72 h [1]: 11.6 µM | Ratio CC50/EC50 [2]: 33.1 | EC50 (Hepatitis C virus [3]): 0.35 µM

CCCNC(=O)c1c(NO)cc(-c2ccccc2)oc1=O
CC50 at 72 h [1]: > 20 µM | Ratio CC50/EC50 [2]: 44.4 | EC50 (Hepatitis C virus [3]): 0.45 µM

Cc1ccc(NC(=O)c2c(NO)cc(-c3ccccc3)oc2=O)cc1
CC50 [4]: > 10 µM | EC50 (Hepatitis C virus [5]): 0.077 µM | EC90 (Hepatitis C virus [5]): 0.45 µM | CC50 at 72 h [1]: > 20 µM | Ratio CC50/EC50 [2]: 111.1 | EC50 (Hepatitis C virus [3]): 0.18 µM

COC(=O)CNC(=O)c1c(NO)cc(-c2ccc(OC)cc2)oc1=O
CC50 at 72 h [1]: > 20 µM | Ratio CC50/EC50 [2]: 6.7 | EC50 (Hepatitis C virus [3]): 2.96 µM

O=C(Nc1ccc(O)cc1)c1c(NO)cc(-c2ccccc2)oc1=O
CC50 at 72 h [1]: > 20 µM | Ratio CC50/EC50 [2]: 20 | EC50 (Hepatitis C virus [3]): 1 µM

Cc1ccccc1NC(=O)c1c(NO)cc(-c2ccccc2)oc1=O
CC50 at 72 h [1]: > 20 µM | Ratio CC50/EC50 [2]: 37 | EC50 (Hepatitis C virus [3]): 0.54 µM

COc1ccc(-c2cc(NO)c(C(=O)NCc3ccccc3)c(=O)o2)cc1
CC50 at 72 h [1]: > 20 µM | Ratio CC50/EC50 [2]: 35.1 | EC50 (Hepatitis C virus [3]): 0.57 µM

COc1ccc(NC(=O)c2c(NO)cc(-c3ccccc3)oc2=O)cc1
CC50 at 72 h [1]: > 20 µM | Ratio CC50/EC50 [2]: 117.6 | EC50 (Hepatitis C virus [3]): 0.17 µM

O=C(Nc1ccccc1)c1c(NO)cc(-c2ccc(Cl)cc2)oc1=O
CC50 at 72 h [1]: 11 µM | Ratio CC50/EC50 [2]: 19.6 | EC50 (Hepatitis C virus [3]): 0.56 µM

CCC[C@H](NC(=O)[C@@H]1[C@H]2CCC[C@H]2CN1C(=O)[C@@H](NC(=O)[C@@H](NC(=O)c1cnccn1)C1CCCCC1)C(C)(C)C)C(=O)C(=O)NC1CC1 [TELAPREVIR]
CC50 at 72 h [1]: > 20 µM | Ratio CC50/EC50 (Huh-7): 44.4 | EC50 (Hepatitis C virus [3]): 0.45 µM

Cc1cccc(NC(=O)c2c(NO)cc(-c3ccccc3)oc2=O)c1
CC50 at 72 h [1]: > 20 µM | Ratio CC50/EC50 [2]: 74.1 | EC50 (Hepatitis C virus [3]): 0.27 µM

CNC(=O)c1c(NO)cc(-c2ccccc2)oc1=O
CC50 at 72 h [1]: > 20 µM | Ratio CC50/EC50 [2]: 33.3 | EC50 (Hepatitis C virus [3]): 0.6 µM

COC(=O)c1ccc(NC(=O)c2c(NO)cc(-c3ccccc3)oc2=O)cc1
CC50 at 72 h [1]: > 20 µM | Ratio CC50/EC50 [2]: 60.6 | EC50 (Hepatitis C virus [3]): 0.33 µM

CNC(=O)c1c(NO)cc(-c2ccc(OC)cc2)oc1=O
CC50 at 72 h [1]: > 20 µM | Ratio CC50/EC50 [2]: 28.6 | EC50 (Hepatitis C virus [3]): 0.7 µM

COC(=O)CNC(=O)c1c(NO)cc(-c2ccc(Cl)cc2)oc1=O
CC50 at 72 h [1]: > 20 µM | Ratio CC50/EC50 [2]: 6.5 | EC50 (Hepatitis C virus [3]): 3.06 µM

CCNC(=O)c1c(NO)cc(-c2ccccc2)oc1=O
CC50 at 72 h [1]: > 20 µM | Ratio CC50/EC50 [2]: 20 | EC50 (Hepatitis C virus [3]): 1 µM

CNC(=O)c1c(NO)cc(-c2ccc(F)cc2)oc1=O
CC50 at 72 h [1]: > 20 µM | Ratio CC50/EC50 [2]: 11.4 | EC50 (Hepatitis C virus [3]): 1.75 µM

O=C(NCc1ccccc1)c1c(NO)cc(-c2ccc(Cl)cc2)oc1=O
CC50 at 72 h [1]: > 20 µM | Ratio CC50/EC50 [2]: 29.4 | EC50 (Hepatitis C virus [3]): 0.68 µM

Cc1ccc(NC(=O)c2c(NO)cc(-c3ccc(Cl)cc3)oc2=O)cc1
CC50 at 72 h [1]: > 20 µM | Ratio CC50/EC50 [2]: 14 | EC50 (Hepatitis C virus [3]): 1.43 µM

O=C(NCCO)c1c(NO)cc(-c2ccccc2)oc1=O
CC50 at 72 h [1]: > 20 µM | Ratio CC50/EC50 [2]: 13.5 | EC50 (Hepatitis C virus [3]): 1.48 µM

O=C(Nc1ccc(Cl)cc1)c1c(NO)cc(-c2ccccc2)oc1=O
CC50 at 72 h [1]: > 20 µM | Ratio CC50/EC50 [2]: 50 | EC50 (Hepatitis C virus [3]): 0.4 µM

O=C(Nc1ccccc1)c1c(NO)cc(-c2ccc(F)cc2)oc1=O
CC50 at 72 h [1]: 10.3 µM | Ratio CC50/EC50 [2]: 9.7 | EC50 (Hepatitis C virus [3]): 1.06 µM

CNC(=O)c1c(-c2ccc(F)cc2)oc2cc(N(CCO)S(C)(=O)=O)c(C3CC3)cc12 [NESBUVIR]
CC50 at 72 h [1]: > 20 µM | Ratio CC50/EC50 [2]: 57.1 | EC50 (Hepatitis C virus [3]): 0.35 µM

COc1ccc(-c2cc(NO)c(C(=O)Nc3ccccc3)c(=O)o2)cc1
CC50 at 72 h [1]: 16.2 µM | Ratio CC50/EC50 [2]: 28.9 | EC50 (Hepatitis C virus [3]): 0.56 µM
